Results reported in ChEMBL document CHEMBL1126637, “Dicarboxylate diamide dimercaptide (N2S2) technetium-99m complexes: synthesis and biological evaluation as potential renal radiopharmaceuticals” (J Med Chem, 1993).
Several values for one entry are separate records, joined by “and”; a condition that tells them apart may be missing. Equal entries are not always repeated.

Legend:
[1] = tested on: Monkey; experiment: Percentage of counts in the pellet/total number of counts in both supernatant and pellet in monkey plasma (n=3); type: functional
How it was run: (§1)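 Plasma from male cynomolgus monkey or male Sprague-Dawley rat blood (centrifuged 4000 rpm, 5 min). 99mTc complex in 50% ethanol/H2O (1 × 10^6 counts) incubated with 1 mL plasma at 37 °C for 30 min. Precipitation with 0.4 mL 10% trichloroacetic acid, centrifuged 4000 rpm 10 min, pellet washed twice with water. Bound = pellet counts/(pellet + supernatant + washes) counts; 3 determinations, mean ± SD.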

[2] = organism: Rattus norvegicus; experiment: Percentage of counts in the pellet/total number of counts in both supernatant and pellet in rat plasma (n=3); type: functional; how it was run: as §1
[3] = organism: Rattus norvegicus; experiment: Biodistribution of the [99mTc] complex in rat blood at 10 min postinjection (3-4 rats used); type: ADME, organism-based; conditions: in vivo
How it was run: (§2)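 Male Sprague-Dawley rats (200-300 g), ketamine/xylazine anesthesia (80 mg/kg : 8 mg/kg), bladder cannulated with PE 50 tubing. Given iv via femoral vein 0.2 mL saline holding the 99mTc complex (20 µCi) co-injected with [131I]OIH (7 µCi). Percent injected dose per organ from comparing tissue radioactivity against dilutions of the injected dose, corrected for 131I spillover into the 99mTc channel; mean ±SD, 3-4 rats.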

[4] = organism: Rattus norvegicus; experiment: Biodistribution of the [99mTc] complex in rat blood at 60 min postinjection (3-4 rats used); type: ADME, organism-based; conditions: in vivo, 1 h; how it was run: as §2
[5] = organism: Rattus norvegicus; experiment: Biodistribution of the [99mTc] complex in rat heart at 10 min postinjection (3-4 rats used); type: ADME, organism-based; conditions: in vivo; how it was run: as §2
[6] = organism: Rattus norvegicus; experiment: Biodistribution of the [99mTc] complex in rat heart at 60 min postinjection (3-4 rats used); type: ADME, organism-based; conditions: in vivo, 1 h; how it was run: as §2
[7] = organism: Rattus norvegicus; experiment: Biodistribution of the [99mTc] complex in rat intestines at 10 min postinjection (3-4 rats used); type: ADME, organism-based, Intestine; conditions: in vivo; how it was run: as §2
[8] = organism: Rattus norvegicus; experiment: Biodistribution of the [99mTc] complex in rat intestines at 60 min postinjection (3-4 rats used); type: ADME, organism-based, Intestine; conditions: in vivo, 1 h; how it was run: as §2
[9] = organism: Rattus norvegicus; experiment: Biodistribution of the [99mTc] complex in rat kidney at 10 min postinjection (3-4 rats used); type: ADME, organism-based; conditions: in vivo; how it was run: as §2
[10] = organism: Rattus norvegicus; experiment: Biodistribution of the [99mTc] complex in rat kidney at 60 min postinjection (3-4 rats used); type: ADME, organism-based; conditions: in vivo, 1 h; how it was run: as §2
[11] = organism: Rattus norvegicus; experiment: Biodistribution of the [99mTc] complex in rat liver at 10 min postinjection (3-4 rats used); type: ADME, organism-based; conditions: in vivo; how it was run: as §2
[12] = organism: Rattus norvegicus; experiment: Biodistribution of the [99mTc] complex in rat liver at 60 min postinjection (3-4 rats used); type: ADME, organism-based; conditions: in vivo, 1 h; how it was run: as §2
[13] = organism: Rattus norvegicus; experiment: Biodistribution of the [99mTc] complex in rat lung at 10 min postinjection (3-4 rats used); type: ADME, organism-based; conditions: in vivo; how it was run: as §2
[14] = organism: Rattus norvegicus; experiment: Biodistribution of the [99mTc] complex in rat lung at 60 min postinjection (3-4 rats used); type: ADME, organism-based; conditions: in vivo, 1 h; how it was run: as §2
[15] = organism: Rattus norvegicus; experiment: Biodistribution of the [99mTc] complex in rat muscle at 10 min postinjection (3-4 rats used); type: ADME, organism-based, Muscle tissue; conditions: in vivo; how it was run: as §2
[16] = organism: Rattus norvegicus; experiment: Biodistribution of the [99mTc] complex in rat muscle at 60 min postinjection (3-4 rats used); type: ADME, organism-based, Muscle tissue; conditions: in vivo, 1 h; how it was run: as §2
[17] = organism: Rattus norvegicus; experiment: Biodistribution of the [99mTc] complex in rat spleen at 10 min postinjection (3-4 rats used); type: ADME, organism-based; conditions: in vivo; how it was run: as §2
[18] = organism: Rattus norvegicus; experiment: Biodistribution of the [99mTc] complex in rat spleen at 60 min postinjection (3-4 rats used); type: ADME, organism-based; conditions: in vivo, 1 h; how it was run: as §2
[19] = organism: Rattus norvegicus; experiment: Biodistribution of the [99mTc] complex in with OIH rat kidney at 60 min postinjection (3-4 rats used); type: ADME, organism-based; conditions: in vivo, 1 h; how it was run: as §2
[20] = organism: Rattus norvegicus; experiment: Biodistribution of the [99mTc] complex with OIH in rat blood at 10 min postinjection (3-4 rats used); type: ADME, organism-based; conditions: in vivo; how it was run: as §2
[21] = organism: Rattus norvegicus; experiment: Biodistribution of the [99mTc] complex with OIH in rat intestine at 10 min postinjection (3-4 rats used); type: ADME, organism-based; conditions: in vivo; how it was run: as §2
[22] = organism: Rattus norvegicus; experiment: Biodistribution of the [99mTc] complex with OIH in rat intestine at 60 min postinjection (3-4 rats used); type: ADME, organism-based; conditions: in vivo, 1 h; how it was run: as §2
[23] = organism: Rattus norvegicus; experiment: Biodistribution of the [99mTc] complex with OIH in rat kideny at 10 min postinjection (3-4 rats used); type: ADME, organism-based; conditions: in vivo; how it was run: as §2
[24] = organism: Rattus norvegicus; experiment: Biodistribution of the [99mTc] complex with OIH in rat liver at 10 min postinjection (3-4 rats used); type: ADME, organism-based; conditions: in vivo; how it was run: as §2
[25] = organism: Rattus norvegicus; experiment: Biodistribution of the [99mTc] complex with OIH in rat liver at 60 min postinjection (3-4 rats used); type: ADME, organism-based; conditions: in vivo, 1 h; how it was run: as §2
[26] = organism: Rattus norvegicus; experiment: Biodistribution of the [99mTc] complex with OIH in rat lung at 10 min postinjection (3-4 rats used); type: ADME, organism-based; conditions: in vivo; how it was run: as §2
[27] = organism: Rattus norvegicus; experiment: Biodistribution of the [99mTc] complex with OIH in rat muscle at 10 min postinjection (3-4 rats used); type: ADME, organism-based, Muscle tissue; conditions: in vivo; how it was run: as §2
[28] = organism: Rattus norvegicus; experiment: Biodistribution of the [99mTc] complex with OIH in rat muscle at 60 min postinjection (3-4 rats used); type: ADME, organism-based, Muscle tissue; conditions: in vivo, 1 h; how it was run: as §2
[29] = organism: Rattus norvegicus; experiment: Biodistribution of the [99mTc] complex with OIH in rat spleen at 10 min postinjection (3-4 rats used); type: ADME, organism-based; conditions: in vivo; how it was run: as §2
[30] = organism: Rattus norvegicus; experiment: Biodistribution of the [99mTc] complex with OIH in rat spleen at 60 min postinjection (3-4 rats used); type: ADME, organism-based; conditions: in vivo, 1 h; how it was run: as §2
[31] = organism: Rattus norvegicus; experiment: Biodistribution of the [99mTc] complex with OIH in rat blood at 60 min postinjection (3-4 rats used); type: ADME, organism-based; conditions: in vivo, 1 h; how it was run: as §2
[32] = organism: Rattus norvegicus; experiment: Biodistribution of the [99mTc] complex with OIH in rat heart at 10 min postinjection (3-4 rats used); type: ADME, organism-based; conditions: in vivo; how it was run: as §2
[33] = organism: Rattus norvegicus; experiment: Biodistribution of the [99mTc] complex with OIH in rat heart at 60 min postinjection (3-4 rats used); type: ADME, organism-based; conditions: in vivo, 1 h; how it was run: as §2
[34] = organism: Rattus norvegicus; experiment: Biodistribution of the [99mTc] complex with OIH in rat lung at 60 min postinjection (3-4 rats used); type: ADME, organism-based; conditions: in vivo, 1 h; how it was run: as §2
[35] = organism: Rattus norvegicus; experiment: Biodistribution of the [99mTc] complex with OIH in rat blood at 60 min postinjection (, 3-4 rats used); type: ADME, organism-based; conditions: in vivo, 1 h; how it was run: as §2
[36] = organism: Rattus norvegicus; experiment: Biodistribution of the [99mTc] complex with OIH in rat intestines at 10 min postinjection (3-4 rats used); type: ADME, organism-based, Intestine; conditions: in vivo; how it was run: as §2
[37] = organism: Rattus norvegicus; experiment: Biodistribution of the [99mTc] complex with OIH in rat intestines at 60 min postinjection (3-4 rats used); type: ADME, organism-based, Intestine; conditions: in vivo, 1 h; how it was run: as §2
[38] = organism: Rattus norvegicus; experiment: Biodistribution of the [99mTc] complex with OIH in rat kidney at 10 min postinjection ( 3-4 rats used); type: ADME, organism-based; conditions: in vivo; how it was run: as §2
[39] = organism: Rattus norvegicus; experiment: Biodistribution of the [99mTc] complex with OIH in rat kidney at 60 min postinjection (3-4 rats used); type: ADME, organism-based; conditions: in vivo, 1 h; how it was run: as §2
[40] = organism: Rattus norvegicus; experiment: Biodistribution of the [99mTc] complex with OIH in rat spleen at 10 min postinjection (mean +/- SD, 3-4 rats used); type: ADME, organism-based; conditions: in vivo; how it was run: as §2
[41] = tested on: Monkey; experiment: Percentage of counts in the pellet/total number of counts in both supernatant and pellet in monkey plasma; type: functional, Cercopithecidae; how it was run: as §1
[42] = organism: Rattus norvegicus; experiment: Percentage of counts in the pellet/total number of counts in both supernatant and pellet in rat plasma; type: functional; how it was run: as §1

Molecule	Activity [2]	Injected dose [3]	Injected dose [4]	Injected dose [5]	Injected dose [6]	Injected dose [7]	Injected dose [8]	Injected dose [9]	Injected dose [10]	Injected dose [11]	Injected dose [12]	Injected dose [13]	Injected dose [14]	Injected dose [15]	Injected dose [16]	Injected dose [17]	Injected dose [18]	Injected dose [20]	Injected dose [24]	Injected dose [30]	also measured
[sequence]	30.3%																				Activity ([1]; Cercopithecidae): 35.2%
COC(=O)C(CC(=O)NCCNC(=O)CC(SC(=O)c1ccccc1)C(=O)OC)SC(=O)c1ccccc1 (centres undefined)	22%	26.2%	15.2%	0.4%	0.3%	1.4%	1.7%	5.3%	1.9%	5%	3%	1.1%	0.7%	22.8%	20.4%	0.2%	0.1%	4.4%	3.3%	< 0.1%	Injected dose [19]: 0.5%; Injected dose [21]: 1.6%; Injected dose [22]: 1.6%; Injected dose [23]: 9.9%; Injected dose [25]: 0.5%; Injected dose [26]: 0.2%; Injected dose [27]: 7.9%; Injected dose [28]: 1.6%; Injected dose [29]: < 0.1%; Injected dose [31]: 0.5%; Injected dose [32]: 0.1%; Injected dose [33]: < 0.1%; Activity [1]: 26.5%; Injected dose [34]: < 0.1%
CCOC(=O)C(SC(=O)c1ccccc1)C(=O)NCCNC(=O)C(SC(=O)c1ccccc1)C(=O)OCC (centres undefined)	21.4%	24%	13.1%	0.4%	0.2%	1.6%	1.3%	6%	4%	4.9%	5%	0.9%	0.7%	23.6%	21.5%	0.2%	0.1%			0.9% and 0.2% and 0.4% and 2% and 1.6% and < 0.1%	Activity [1]: 21.9%
COC(=O)CC(SC(=O)c1ccccc1)C(=O)NCCNC(=O)C(CC(=O)OC)SC(=O)c1ccccc1 (centres undefined)		26.7%	16.4%	0.4%	0.2%	1.7%	1.3%	4.3%	2.1%	5%	3.1%	1.2%	0.7%	26.9%	21.1%	0.3%	0.1%	5.3%	2.5%	< 0.1%	Injected dose [35]: 0.6%; Injected dose [36]: 1.4%; Injected dose [37]: 0.8%; Injected dose [38]: 6.9%; Injected dose [39]: 0.6%; Injected dose [25]: 0.3%; Injected dose [26]: 0.3%; Injected dose [27]: 9.9%; Injected dose [28]: 1.6%; Injected dose [40]: 0.1%; Injected dose [32]: < 0.1%; Injected dose [33]: < 0.1%; Activity [41]: 26.2%; Activity [42]: 31.1%; Injected dose [34]: < 0.1%
